Measurements from ChEMBL document CHEMBL1144782, “Isoindolo[2,1-a]quinoxaline derivatives, novel potent antitumor agents with dual inhibition of tubulin polymerization and topoisomerase I” (2008).
Calls of active or inactive are those of the source. The calls are words filed in the database; no cut-off is given here.

Experiments:
HOP-92 = assay: Antitumor activity against human HOP92 cells; assay type: functional
Method in brief: (§1)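 Run by the NCI in its in vitro disease-oriented screen of about 60 human tumour cell lines. For each line it reports pGI50 (50% net growth inhibition), pTGI (total growth inhibition) and pLC50 (50% net cell death), each as –log molar concentration. Where an effect was not reached within the tested range, the highest tested concentration was used.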

NCI-H522 = assay: Antitumor activity against human NCI-H522 cells; assay type: functional; method in brief: as §1
COLO 205 = assay: Antitumor activity against human COLO205 cells; assay type: functional; method in brief: as §1
HCC 2998 = assay: Antitumor activity against human HCC2998 cells; assay type: functional; method in brief: as §1
HCT-116 = assay: Antitumor activity against human HCT116 cells; assay type: functional; method in brief: as §1
SF-268 [1] = assay: Antitumor activity against human SF268 cells; assay type: functional; method in brief: as §1
Jurkat [2] = assay: Cell cycle arrest in human Jurkat cells assessed as accumulation at G2/M phase at 62.5 nM after 24 hrs by flow cytometry; assay type: functional
Method in brief: (§2)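 Exponentially growing Jurkat cells (5 × 105) were exposed to compound for 24 h. Cells were then fixed in ice-cold 70% ethanol, lysed with RNase A-containing buffer and stained with propidium iodide. DNA-content histograms from flow cytometry gave G1, S and G2/M fractions.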

SF-539 = assay: Antitumor activity against human SF539 cells; assay type: functional; method in brief: as §1
SNB-75 = assay: Antitumor activity against human SNB75 cells; assay type: functional; settings: Homo sapiens, SNB-75; method in brief: as §1
LOX IMVI = assay: Antitumor activity against human LOXIMVI cells; assay type: functional; method in brief: as §1
M14 = assay: Antitumor activity against human M14 cells; assay type: functional; method in brief: as §1
UACC-62 = assay: Antitumor activity against human UACC62 cells; assay type: functional
Method in brief: (§3)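 NCI 60-cell-line screen. Parameters were GI50 (50% net growth inhibition), TGI and LC50, each reported as –log molar concentration. Where an effect was not reached within the tested range, the highest tested concentration was used in the calculation.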

IGROV-1 = assay: Antitumor activity against human IGROV1 cells; assay type: functional; method in brief: as §1
OVCAR-4 = assay: Antitumor activity against human OVCAR4 cells; assay type: functional; method in brief: as §1
SK-OV-3 = assay: Antitumor activity against human SKOV3 cells; assay type: functional; method in brief: as §1
CAKI-1 = assay: Antitumor activity against human CAKI1 cells; assay type: functional; method in brief: as §1
Jurkat [3] = assay: Cell cycle arrest in human Jurkat cells assessed as accumulation at S phase at 125 nM after 24 hrs by flow cytometry; assay type: functional; method in brief: as §2
Jurkat [4] = assay: Cell cycle arrest in human Jurkat cells assessed as accumulation at G1 phase at 250 nM after 24 hrs by flow cytometry; assay type: functional; method in brief: as §2
Jurkat [5] = assay: Cell cycle arrest in human Jurkat cells assessed as accumulation at G2/M phase at 250 nM after 24 hrs by flow cytometry; assay type: functional; method in brief: as §2
Jurkat [6] = assay: Cell cycle arrest in human Jurkat cells assessed as accumulation at S phase at 250 nM after 24 hrs by flow cytometry; assay type: functional; method in brief: as §2
Jurkat [7] = assay: Cell cycle arrest in human Jurkat cells assessed as accumulation at G2/M phase at 500 nM after 24 hrs by flow cytometry; assay type: functional; method in brief: as §2
Tubulin (Sus scrofa) = Tubulin (Sus scrofa) (UniProt P02554+P02550); assay: Inhibition of pig brain tubulin polymerization at 5 uM
Chain of Tubulin (Sus scrofa) (P02550 whole entry, looked up): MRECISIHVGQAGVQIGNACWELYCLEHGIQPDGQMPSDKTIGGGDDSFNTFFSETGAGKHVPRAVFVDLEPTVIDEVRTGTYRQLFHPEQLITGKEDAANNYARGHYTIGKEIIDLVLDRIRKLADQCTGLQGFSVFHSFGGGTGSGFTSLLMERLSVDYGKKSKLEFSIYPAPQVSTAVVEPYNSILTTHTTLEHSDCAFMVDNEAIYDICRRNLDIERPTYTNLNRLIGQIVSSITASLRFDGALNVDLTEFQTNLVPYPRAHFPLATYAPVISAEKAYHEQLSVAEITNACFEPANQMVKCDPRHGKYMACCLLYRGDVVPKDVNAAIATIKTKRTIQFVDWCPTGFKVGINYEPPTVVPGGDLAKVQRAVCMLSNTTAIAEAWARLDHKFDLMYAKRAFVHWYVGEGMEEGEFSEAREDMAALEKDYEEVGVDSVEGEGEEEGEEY
Chain of Tubulin (Sus scrofa) (P02554 whole entry, looked up): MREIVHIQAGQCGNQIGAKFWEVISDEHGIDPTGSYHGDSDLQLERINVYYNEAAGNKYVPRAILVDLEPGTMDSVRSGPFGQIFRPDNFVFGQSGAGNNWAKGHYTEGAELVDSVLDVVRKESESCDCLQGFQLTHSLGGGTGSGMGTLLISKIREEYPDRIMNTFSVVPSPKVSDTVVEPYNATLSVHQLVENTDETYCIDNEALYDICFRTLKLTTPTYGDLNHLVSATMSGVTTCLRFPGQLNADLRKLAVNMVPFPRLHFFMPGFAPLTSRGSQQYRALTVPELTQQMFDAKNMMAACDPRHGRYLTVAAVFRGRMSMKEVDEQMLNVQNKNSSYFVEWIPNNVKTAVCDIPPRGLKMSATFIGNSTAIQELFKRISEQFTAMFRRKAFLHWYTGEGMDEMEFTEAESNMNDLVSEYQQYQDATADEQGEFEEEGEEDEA

[8] = target: DNA topoisomerase 1 (Homo sapiens) (UniProt P11387); assay: Inhibition of human topoisomerase 1-mediated relaxation of supercoiled pBR322 DNA at 20 uM by agarose gel electrophoresis
Chain of DNA topoisomerase 1 (Homo sapiens) (P11387 whole entry): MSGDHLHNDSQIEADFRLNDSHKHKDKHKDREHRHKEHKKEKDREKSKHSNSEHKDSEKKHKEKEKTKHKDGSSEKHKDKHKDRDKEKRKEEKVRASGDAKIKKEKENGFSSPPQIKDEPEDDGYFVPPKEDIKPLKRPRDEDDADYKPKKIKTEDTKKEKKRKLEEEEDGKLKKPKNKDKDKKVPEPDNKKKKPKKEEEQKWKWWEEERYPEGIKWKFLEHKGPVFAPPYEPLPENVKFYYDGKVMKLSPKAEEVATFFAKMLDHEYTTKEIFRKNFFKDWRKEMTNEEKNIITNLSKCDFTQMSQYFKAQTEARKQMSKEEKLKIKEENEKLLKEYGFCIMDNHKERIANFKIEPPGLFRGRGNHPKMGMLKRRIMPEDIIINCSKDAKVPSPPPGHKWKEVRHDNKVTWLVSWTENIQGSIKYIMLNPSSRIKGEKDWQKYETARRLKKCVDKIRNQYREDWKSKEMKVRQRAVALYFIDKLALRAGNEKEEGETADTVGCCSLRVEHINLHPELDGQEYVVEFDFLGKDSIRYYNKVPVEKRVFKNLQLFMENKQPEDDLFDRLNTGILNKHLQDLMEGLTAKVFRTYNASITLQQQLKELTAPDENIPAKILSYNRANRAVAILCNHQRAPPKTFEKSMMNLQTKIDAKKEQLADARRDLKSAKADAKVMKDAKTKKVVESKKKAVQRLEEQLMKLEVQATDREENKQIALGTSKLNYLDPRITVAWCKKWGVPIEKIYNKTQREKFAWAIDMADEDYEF
Method in brief: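 Supercoiled pBR322 was incubated with 5 units of human topoisomerase I for 30 min at 37 °C in 50 mM Tris-HCl pH 7.8, 50 mM KCl, 10 mM MgCl2, 1 mM DTT, 1 mM EDTA, with drug 0.5–200 µM. Reactions were stopped with SDS and proteinase K, run on 1% agarose at 20 V overnight, stained with ethidium bromide, and bands quantified. Ethidium-containing gels were also run.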

Jurkat [9] = assay: Effect on mitochondrial dysfunction in human Jurkat cells assessed as induction of ROS production after 24 hrs by flow cytometry; assay type: functional, cell-based
Method in brief: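 Jurkat cells after 24 h exposure were resuspended in HBSS with hydroethidine (2.5 µM, ROS) or NAO (100 nM, cardiolipin oxidation) for 30 min at 37 °C. Flow cytometry used 488 nm excitation, with emission at 585 nm (HE) or 530 nm (NAO). Mean ± SEM of three experiments.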

MCF7 [10] = assay: Cell viability against human MCF7 cells at 10 uM; assay type: functional
SF-268 [11] = assay: Cell viability against human SF268 cells at 10 uM; assay type: functional
[12] = Antitumor activity against human HL60(TB) cells; assay type: functional, HL-60(TB)
Method in brief: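 Tested by the NCI in its in vitro disease-oriented human tumor cell line screen. Each cell line gave pGI50 (−log molar concentration for 50% net growth inhibition), pTGI (−log molar concentration for total growth inhibition) and pLC50 (−log molar concentration for 50% net cell death).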

A549 = assay: Antitumor activity against human A549 cells; assay type: functional; method in brief: as §1
SN12C = assay: Antitumor activity against human SN12C cells; assay type: functional; method in brief: as §1
TK-10 = assay: Antitumor activity against human TK10 cells; assay type: functional; method in brief: as §3
MCF7 [13] = assay: Antitumor activity against human MCF7 cells; assay type: functional; method in brief: as §1
[14] = Antitumor activity against human […] cells; assay type: functional; method in brief: as §1
T47D = assay: Antitumor activity against human T47D cells; assay type: functional; method in brief: as §3
CCRF-CEM = assay: Resistance index, Ratio of GI50 for human vinblastine-resistant CEM cells to GI50 for human CEM cells; assay type: functional
Jurkat [15] = assay: Cell cycle arrest in human Jurkat cells assessed as accumulation at G2/M phase at 32 nM after 24 hrs by flow cytometry; assay type: functional; method in brief: as §2
[16] = read-out: Log LC50 (the source's name) (converted)

COc1ccc2c(c1)[nH]c(=O)c1c3ccccc3cn21
GI50 (HOP-92): 1000 nM | LC50 (HOP-92): 39.8 µM | TGI (HOP-92; read-out: pTGI (converted)): 15.8 µM | GI50 (NCI-H522): 60.3 nM | CC50 (NCI-H522; [16]): 10 µM | TGI (NCI-H522; read-out: pTGI (converted)): 2290 nM | GI50 (COLO 205): 40.7 nM | LC50 (COLO 205): 5.75 µM | TGI (COLO 205; read-out: pTGI (converted)): 1150 nM | GI50 (HCC 2998): 18.2 nM | LC50 (HCC 2998): 501 nM | TGI (HCC 2998; read-out: pTGI (converted)): 49 nM | GI50 (HCT-116): 39.8 nM | LC50 (HCT-116): 4.47 µM | TGI (HCT-116; read-out: pTGI (converted)): 1320 nM | GI50 (SF-268 [1]): 74.1 nM | CC50 (SF-268 [1]; [16]): 87.1 µM | TGI (SF-268 [1]; read-out: pTGI (converted)): 2950 nM | Activity (Jurkat [2]): 43.1% | GI50 (SF-539): 22.9 nM | LC50 (50% net cell kill) (SF-539): 2750 nM | TGI (SF-539; read-out: pTGI (converted)): 70.8 nM | GI50 (SNB-75): 27.5 nM | LC50 (SNB-75): > 100 µM | TGI (SNB-75; read-out: pTGI (converted)): 83.2 nM | GI50 (LOX IMVI): 70.8 nM | LC50 (50% net cell kill) (LOX IMVI): 4.47 µM | TGI (LOX IMVI; read-out: pTGI (converted)): 1780 nM | GI50 (M14): 10 nM | CC50 (M14; [16]): 3.63 µM | TGI (M14; read-out: pTGI (converted)): 12.9 µM | GI50 (UACC-62): 74.1 nM | LC50 (UACC-62): 4.37 µM | TGI (UACC-62; read-out: pTGI (converted)): 1910 nM | GI50 (IGROV-1): 74.1 nM | CC50 (IGROV-1; [16]): 8.51 µM | TGI (IGROV-1; read-out: pTGI (converted)): 2290 nM | GI50 (OVCAR-4): 91.2 nM | LC50 (50% net cell kill) (OVCAR-4): > 100 µM | TGI (OVCAR-4; read-out: pTGI (converted)): 5.13 µM | GI50 (SK-OV-3): 38.9 nM | LC50 (50% net cell kill) (SK-OV-3): 8.51 µM | TGI (SK-OV-3; read-out: pTGI (converted)): 1620 nM | GI50 (CAKI-1): 35.5 nM | LC50 (CAKI-1): 5.13 µM | TGI (CAKI-1; read-out: pTGI (converted)): 2000 nM | Activity (Jurkat [3]): 38.6% | Activity (Jurkat [4]): 0.6% | Activity (Jurkat [5]): 55.2% | Activity (Jurkat [6]): 44.2% | Activity (Jurkat [7]): 50.9% | Activity (Tubulin (Sus scrofa)): Active | Activity [8]: Active | Activity (Jurkat [9]): Active | Activity (MCF7 [10]): 0% | Activity (SF-268 [11]): 1% | GI50 ([12]; HL-60): 11.5 nM | CC50 ([12]; HL-60, read-out: Log LC50 (the source's name) (converted)): 3.55 µM | TGI ([12]; HL-60, read-out: pTGI (converted)): 60.3 nM | GI50 (A549): 67.6 nM | CC50 (A549; [16]): 6.03 µM | TGI (A549; read-out: pTGI (converted)): 1660 nM | GI50 (SN12C): 57.5 nM | LC50 (SN12C): > 100 µM | TGI (SN12C; read-out: pTGI (converted)): 2090 nM | GI50 (TK-10): 513 nM | CC50 (TK-10; [16]): 6.61 µM | TGI (TK-10; read-out: pTGI (converted)): 2450 nM | GI50 (MCF7 [13]): 28.2 nM | LC50 (50% net cell kill) (MCF7 [13]): 5.5 µM | TGI (MCF7 [13]; read-out: pTGI (converted)): 1450 nM | GI50 [14]: 56.2 nM | LC50 [14]: 3.09 µM | TGI ([14]; read-out: pTGI (converted)): 741 nM | GI50 (T47D): 47.9 nM | LC50 (T47D): > 100 µM | TGI (T47D; read-out: pTGI (converted)): 4.57 µM | RatioGI50 (CCRF-CEM): 1 | Activity (Jurkat [15]): 28.8%
